In ChEMBL document CHEMBL1145811, “Synthesis and antibacterial activity of a novel series of acylides: 3-O-(3-pyridyl)acetylerythromycin A derivatives” (J Med Chem, 2003):
Values after ≈ are worked out from the molar mass of the structure shown.

Legend:
Assay type in all cases: functional
Staphylococcus aureus [1] = assay: In vitro minimum inhibitory concentration for antibacterial activity against Staphylococcus aureus B1 (inducibly MLSb-resistant strain encoded by the erm(C) gene)
Summary of the method: (§1)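 Agar dilution MIC determined by the Japan Society of Chemotherapy standard method for aerobic bacteria.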

Streptococcus pneumoniae [2] = assay: In vitro minimum inhibitory concentration for antibacterial activity against Streptococcus pneumoniae 210 (efflux-resistant strain encoded by the mef(A) gene); summary of the method: as §1
Haemophilus influenzae [3] = assay: In vitro minimum inhibitory concentration for antibacterial activity against Haemophilus influenzae ATCC 43095 (ampicillin-susceptible strain that does not produce beta-lactamase); summary of the method: as §1
Staphylococcus aureus [4] = assay: In vitro minimum inhibitory concentration for antibacterial activity against erythromycin-susceptible strain Staphylococcus aureus […]
Summary of the method: (§2)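 MIC by agar dilution following the Japan Society of Chemotherapy standard method for aerobic bacteria. S. aureus 209P-JC and S. pneumoniae IID553 are erythromycin-susceptible strains.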

Staphylococcus aureus [5] = assay: In vitro minimum inhibitory concentration for antibacterial activity against Staphylococcus aureus SR138 (constitutively MLSb-resistant strain encoded by the erm(A) gene); summary of the method: as §1
Streptococcus pneumoniae [6] = assay: In vitro minimum inhibitory concentration for antibacterial activity against Streptococcus pneumoniae 211 (MLSb-resistant strain encoded by the erm(B) gene); summary of the method: as §1
Haemophilus influenzae [7] = assay: In vitro minimum inhibitory concentration for antibacterial activity against Haemophilus influenzae ATCC 33533 (ampicillin-resistant strain that produces beta-lactamase); summary of the method: as §1
Streptococcus pneumoniae [8] = assay: In vitro minimum inhibitory concentration for antibacterial activity against erythromycin-susceptible strain Streptococcus pneumoniae IID553; summary of the method: as §2

Row | Structure (SMILES) | MIC (Staphylococcus aureus [1]) [µg/mL] | MIC (Streptococcus pneumoniae [2]) [µg/mL] | MIC (Haemophilus influenzae [3]) [µg/mL] | MIC (Staphylococcus aureus [4]) [µg/mL] | MIC (Staphylococcus aureus [5]) [µg/mL] | MIC (Streptococcus pneumoniae [6]) [µg/mL] | MIC (Haemophilus influenzae [7]) [µg/mL] | MIC (Streptococcus pneumoniae [8]) [µg/mL]
1 | CC[C@H]1OC(=O)[C@H](C)[C@@H](OC(=O)Cc2ccccc2OC)[C@H](C)[C@@H](OC2O[C@H](C)C[C@H](N(C)C)[C@H]2O)[C@@](C)(OC)C[C@@H](C)C(=O)[C@H](C)[C@@H](O)[C@]1(C)O (stereo partly drawn) | 12.5 (≈ 16.9 µM) | 1.56 (≈ 2.11 µM) | > 100 | 3.13 (≈ 4.24 µM) | > 100 | > 100 | 100 (≈ 136 µM) | 1.56 (≈ 2.11 µM)
2 | CC[C@H]1OC(=O)[C@H](C)[C@@H](OC(=O)Cc2ccncc2)[C@H](C)[C@@H](OC2O[C@H](C)C[C@H](N(C)C)[C@H]2O)[C@@]2(C)C[C@@H](C)[C@H](OC(=O)O2)[C@H](C)[C@H]2OC(=O)O[C@@]21C (stereo partly drawn) | 0.39 (≈ 0.521 µM) | 0.2 (≈ 0.267 µM) | 12.5 (≈ 16.7 µM) | 0.2 (≈ 0.267 µM) | > 100 | > 100 | 6.25 (≈ 8.35 µM) | 0.05 (≈ 0.0668 µM)
3 | CC[C@H]1OC(=O)[C@H](C)[C@@H](OC(=O)Cc2cccnc2)[C@H](C)[C@@H](OC2O[C@H](C)C[C@H](N(C)C)[C@H]2O)[C@@](C)(O)C[C@@H](C)CN(C)[C@H](C)[C@@H](O)[C@]1(C)O (stereo partly drawn) | 6.25 (≈ 8.8 µM) | 0.78 (≈ 1.1 µM) | 1.56 (≈ 2.2 µM) | 3.13 (≈ 4.41 µM) | > 100 | > 100 | 1.56 (≈ 2.2 µM) | 0.78 (≈ 1.1 µM)
4 | CC[C@H]1OC(=O)[C@H](C)[C@@H](OC(=O)Cc2cccnc2)[C@H](C)[C@@H](OC2O[C@H](C)C[C@H](N(C)C)[C@H]2O)[C@@](C)(O)C[C@@H](C)C(=O)[C@H](C)[C@@H](O)[C@]1(C)O (stereo partly drawn) | 6.25 (≈ 8.99 µM) | 0.78 (≈ 1.12 µM) | 12.5 (≈ 18 µM) | 1.56 (≈ 2.25 µM) | > 100 | > 100 | 12.5 (≈ 18 µM) | 0.2 (≈ 0.288 µM)
5 | CC[C@H]1OC(=O)[C@H](C)[C@@H](OC(=O)Cc2ccccc2[N+](=O)[O-])[C@H](C)[C@@H](OC2O[C@H](C)C[C@H](N(C)C)[C@H]2O)[C@@](C)(OC)C[C@@H](C)C(=O)[C@H](C)[C@@H](O)[C@]1(C)O (stereo partly drawn) | 0.78 (≈ 1.04 µM) | 0.2 (≈ 0.266 µM) | 50 (≈ 66.4 µM) | 0.39 (≈ 0.518 µM) | > 100 | > 100 | 50 (≈ 66.4 µM) | 0.2 (≈ 0.266 µM)
6 | CC[C@H]1OC(=O)[C@H](C)[C@@H](OC(=O)Cc2cccc(OC)c2)[C@H](C)[C@@H](OC2O[C@H](C)C[C@H](N(C)C)[C@H]2O)[C@@](C)(OC)C[C@@H](C)C(=O)[C@H](C)[C@@H](O)[C@]1(C)O (stereo partly drawn) | 3.13 (≈ 4.24 µM) | 0.39 (≈ 0.529 µM) | 50 (≈ 67.8 µM) | 1.56 (≈ 2.11 µM) | > 100 | > 100 | 25 (≈ 33.9 µM) | 0.39 (≈ 0.529 µM)
7 | CC[C@H]1OC(=O)[C@H](C)[C@@H](OC(=O)Cc2cccnc2)[C@H](C)[C@@H](OC2O[C@H](C)C[C@H](N(C)C)[C@H]2O)[C@@](C)(OC)C[C@@H](C)/C(=N\O)[C@H](C)[C@@H](O)[C@]1(C)O (stereo partly drawn) | 1.56 (≈ 2.15 µM) | 0.39 (≈ 0.539 µM) | 12.5 (≈ 17.3 µM) | 0.78 (≈ 1.08 µM) | > 100 | > 100 | 12.5 (≈ 17.3 µM) | 0.2 (≈ 0.276 µM)
8 | CC[C@H]1OC(=O)[C@H](C)[C@@H](OC2C[C@@](C)(OC)[C@@H](O)[C@H](C)O2)[C@H](C)[C@@H](OC2O[C@H](C)C[C@H](N(C)C)[C@H]2O)[C@@]2(C)C[C@@H](C)[C@H](OC(=O)O2)[C@H](C)[C@H]2OC(=O)O[C@@]21C (stereo partly drawn) | > 100 | 0.39 (≈ 0.495 µM) | 1.56 (≈ 1.98 µM) | 0.1 (≈ 0.127 µM) | > 100 | > 100 | 1.56 (≈ 1.98 µM) | 0.1 (≈ 0.127 µM)
9 | CC[C@H]1OC(=O)[C@H](C)[C@@H](OC(=O)Cc2cccnc2)[C@H](C)[C@@H](OC2O[C@H](C)C[C@H](N(C)C)[C@H]2O)[C@@](C)(O)C[C@@H](C)[C@H](O)[C@H](C)[C@H]2OC(=O)O[C@@]21C (stereo partly drawn) | 0.78 (≈ 1.08 µM) | 0.2 (≈ 0.277 µM) | 3.13 (≈ 4.33 µM) | 0.78 (≈ 1.08 µM) | > 100 | > 100 | 6.25 (≈ 8.65 µM) | 0.1 (≈ 0.138 µM)
10 | CC[C@H]1OC(=O)[C@H](C)[C@@H](OC(=O)CCc2cccc(OC)c2)[C@H](C)[C@@H](OC2O[C@H](C)C[C@H](N(C)C)[C@H]2O)[C@@](C)(OC)C[C@@H](C)C(=O)[C@H](C)[C@@H](O)[C@]1(C)O (stereo partly drawn) | 3.13 (≈ 4.16 µM) | 0.78 (≈ 1.04 µM) | 100 (≈ 133 µM) | 3.13 (≈ 4.16 µM) | > 100 | > 100 | 100 (≈ 133 µM) | 0.78 (≈ 1.04 µM)
11 | CC[C@H]1OC(=O)[C@H](C)[C@@H](OC(=O)Cc2cccnc2)[C@H](C)[C@@H](OC2O[C@H](C)C[C@H](N(C)C)[C@H]2O)[C@@](C)(O)C[C@@H](C)[C@@H]2OC(=O)O[C@H]([C@H]2C)[C@]1(C)O (stereo partly drawn) | 1.56 (≈ 2.16 µM) | 0.39 (≈ 0.54 µM) | 12.5 (≈ 17.3 µM) | 0.78 (≈ 1.08 µM) | > 100 | > 100 | 6.25 (≈ 8.65 µM) | 0.1 (≈ 0.138 µM)
